The source of these data is ChEMBL document CHEMBL1146123, “Kinesin spindle protein (KSP) inhibitors. Part 2: the design, synthesis, and characterization of 2,4-diaryl-2,5-dihydropyrrole inhibitors of the mitotic kinesin KSP” (Bioorg Med Chem Lett, 2006).

One may read the half-life as the time in which the quantity being followed falls by half. For orientation: EC50 means the concentration giving half of the maximal effect. Usually clearance stands for the rate of elimination divided by the concentration. As usually defined, the solubility is the dissolved amount per volume that the medium holds. One may read the IC50 as the concentration at which inhibition is half-maximal.

The nature of data set [1]: Half life in dog at 0.4 mg/kg, iv. It is filed as ADME, organism-based, Canis lupus familiaris. On the set-up: dose 0.4 mg/kg, route intravenous. The following applies: in vivo. A digest of the protocol:
(§1)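 Single intravenous dose; rats at 1.0 mg/kg (n = 4), dogs at 0.4 mg/kg (n = 4), monkeys at 0.4 mg/kg (n = 3). Plasma clearance (mL/min/kg), steady-state volume of distribution (Vdss, L/kg) and half-life (h) taken from the plasma concentration profile.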

The subject of another data set is A2780. The data set is described as follows: Mitotic arrest in A2780 cells. It is filed as functional, cell-based. The following applies: Homo sapiens. A digest of the protocol: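 Mitosis-specific nucleolin phosphorylation read-out. Total nucleolin is captured on streptavidin paramagnetic beads carrying biotinylated anti-nucleolin antibody 4E2, and detected by electrochemiluminescence of a Tris-bipyridyl label. Cells were treated for 16 h with a 7-point, half-log dilution series. EC50 is the average of at least two independent determinations.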

Data set [2] in a line: Plasma clearance in rat at 1 mg/kg, iv. It is filed as ADME, organism-based. On the set-up: dose 1 mg/kg, route intravenous. A digest of the protocol:
as §1

The nature of data set [3]: Half life in rat at 1 mg/kg, iv. The following applies: in vivo. On the set-up: dose 1 mg/kg, route intravenous. The class given is ADME, organism-based. In outline:
as §1

Data set [4] in a line: Aqueous solubility at pH 5. The following applies: aqueous solution. It is filed as physicochemical.
Data set [5] is described as follows: Volume distribution in dog at 0.4 mg/kg, iv. It is filed as ADME, organism-based, Canis lupus familiaris. On the set-up: dose 0.4 mg/kg, route intravenous. The following applies: in vivo, read-out: Vdss. A digest of the protocol:
as §1

Data set [6] in a line: Plasma clearance in monkey at 0.4 mg/kg, iv. The following applies: rhesus monkey. On the set-up: dose 0.4 mg/kg, route intravenous. The class given is ADME, organism-based, Macaca mulatta. A digest of the protocol:
as §1

Data set [7] is described as follows: Half life in monkey at 0.4 mg/kg, iv. The class given is ADME, organism-based, Macaca mulatta. On the set-up: dose 0.4 mg/kg, route intravenous. The following applies: rhesus monkey, in vivo. In outline:
as §1

The nature of data set [8]: Volume distribution in monkey at 0.4 mg/kg, iv. The class given is ADME, organism-based, Macaca mulatta. The following applies: rhesus monkey, in vivo, read-out: Vdss. On the set-up: dose 0.4 mg/kg, route intravenous. In outline:
as §1

A short description of data set [9]: Volume distribution in rat at 1 mg/kg, iv. On the set-up: dose 1 mg/kg, route intravenous. The following applies: in vivo, read-out: Vdss. It is filed as ADME, organism-based. In outline:
as §1

Data set [10] is described as follows: Plasma clearance in dog at 0.4 mg/kg, iv. On the set-up: dose 0.4 mg/kg, route intravenous. The class given is ADME, organism-based, Canis lupus familiaris. A digest of the protocol:
as §1

In data set [11] the target is T1, Kinesin-like protein KIF11 (Homo sapiens, UniProt P52732).
T1 sequence (P52732 whole entry): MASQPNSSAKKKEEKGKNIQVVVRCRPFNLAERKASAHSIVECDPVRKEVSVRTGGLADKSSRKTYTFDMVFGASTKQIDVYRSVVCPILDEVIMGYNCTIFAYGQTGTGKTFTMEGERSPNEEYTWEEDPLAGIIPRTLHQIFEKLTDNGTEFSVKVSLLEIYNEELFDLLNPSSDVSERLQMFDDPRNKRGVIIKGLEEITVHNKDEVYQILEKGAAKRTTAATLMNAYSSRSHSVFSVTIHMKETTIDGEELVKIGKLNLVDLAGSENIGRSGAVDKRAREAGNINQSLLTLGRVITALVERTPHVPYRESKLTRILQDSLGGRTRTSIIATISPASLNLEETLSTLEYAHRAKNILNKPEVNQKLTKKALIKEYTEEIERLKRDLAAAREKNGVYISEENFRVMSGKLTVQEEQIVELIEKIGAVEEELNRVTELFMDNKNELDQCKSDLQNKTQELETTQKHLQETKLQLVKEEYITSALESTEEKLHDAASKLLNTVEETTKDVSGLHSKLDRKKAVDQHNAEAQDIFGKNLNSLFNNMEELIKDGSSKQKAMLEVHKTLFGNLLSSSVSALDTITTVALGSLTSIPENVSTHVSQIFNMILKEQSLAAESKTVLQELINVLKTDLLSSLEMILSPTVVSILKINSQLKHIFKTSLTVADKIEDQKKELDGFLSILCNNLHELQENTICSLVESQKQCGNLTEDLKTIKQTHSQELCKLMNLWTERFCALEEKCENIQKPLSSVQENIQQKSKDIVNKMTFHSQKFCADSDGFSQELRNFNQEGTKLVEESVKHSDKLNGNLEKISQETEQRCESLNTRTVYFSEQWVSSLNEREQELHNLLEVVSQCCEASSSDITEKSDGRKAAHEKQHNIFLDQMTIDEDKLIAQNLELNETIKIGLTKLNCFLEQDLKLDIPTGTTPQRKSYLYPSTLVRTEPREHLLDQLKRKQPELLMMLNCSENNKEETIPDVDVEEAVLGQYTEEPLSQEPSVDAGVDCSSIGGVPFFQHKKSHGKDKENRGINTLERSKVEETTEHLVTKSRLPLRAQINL
Nature of the data set: Inhibition of KSP.

For data set [12], the target named is Voltage-gated inwardly rectifying potassium channel KCNH2 (Homo sapiens, UniProt Q12809). The data set is described as follows: Inhibitory activity against human hERG receptor expressed in HEK cells. On the technique in general: Block of hERG is tested as a sign of cardiac risk.

Some results are limits rather than exact numbers.

Chain of Voltage-gated inwardly rectifying potassium channel KCNH2 (Q12809 whole entry): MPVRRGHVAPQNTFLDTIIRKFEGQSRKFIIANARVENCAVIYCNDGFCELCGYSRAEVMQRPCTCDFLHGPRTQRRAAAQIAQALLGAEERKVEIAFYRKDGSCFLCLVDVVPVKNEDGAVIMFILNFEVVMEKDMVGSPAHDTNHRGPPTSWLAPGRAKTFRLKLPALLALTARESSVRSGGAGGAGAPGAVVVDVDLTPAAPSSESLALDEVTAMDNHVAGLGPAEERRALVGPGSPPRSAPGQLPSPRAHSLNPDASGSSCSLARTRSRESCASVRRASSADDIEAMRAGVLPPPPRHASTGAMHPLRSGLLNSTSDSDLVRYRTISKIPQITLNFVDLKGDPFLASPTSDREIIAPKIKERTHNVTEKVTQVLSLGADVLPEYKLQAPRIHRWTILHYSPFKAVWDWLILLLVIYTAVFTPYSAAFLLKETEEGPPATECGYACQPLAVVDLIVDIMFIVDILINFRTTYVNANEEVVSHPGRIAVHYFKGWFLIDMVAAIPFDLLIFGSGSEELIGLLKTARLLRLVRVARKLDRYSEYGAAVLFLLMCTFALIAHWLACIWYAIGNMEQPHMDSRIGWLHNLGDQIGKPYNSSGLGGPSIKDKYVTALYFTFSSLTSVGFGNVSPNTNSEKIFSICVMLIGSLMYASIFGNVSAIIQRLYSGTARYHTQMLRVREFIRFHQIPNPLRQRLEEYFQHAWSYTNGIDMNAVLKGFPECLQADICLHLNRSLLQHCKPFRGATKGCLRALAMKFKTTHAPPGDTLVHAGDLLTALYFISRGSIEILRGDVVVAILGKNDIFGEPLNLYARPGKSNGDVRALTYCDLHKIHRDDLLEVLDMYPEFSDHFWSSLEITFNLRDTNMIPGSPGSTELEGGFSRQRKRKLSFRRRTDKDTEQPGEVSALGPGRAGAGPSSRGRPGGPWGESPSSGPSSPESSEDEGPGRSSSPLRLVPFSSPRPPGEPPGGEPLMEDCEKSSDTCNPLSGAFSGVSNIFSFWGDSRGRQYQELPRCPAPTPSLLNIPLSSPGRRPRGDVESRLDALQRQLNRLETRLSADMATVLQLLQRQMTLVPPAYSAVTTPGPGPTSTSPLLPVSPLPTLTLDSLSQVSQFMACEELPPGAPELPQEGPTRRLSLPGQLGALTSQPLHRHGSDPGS

`N[C@H](C(=O)N1CC(c2cc(F)ccc2F)=C[C@H]1c1ccccc1)C1CC1`: the half-life in data set [1] is 2.3 h; in data set [3], 1.4 h; in data set [7], 4.5 h. The same compound gave an EC50 with A2780 of 8.6 nM. In addition, the clearance in data set [2] stood at 40 mL/min/kg; in [6] it was 21 mL/min/kg; in [10] it was 23 mL/min/kg. For the same compound, the solubility in data set [4] was more than 10000 µg/mL. Also, the Vd came out at 3.8 L/kg in data set [5], 7.4 L/kg in [8] and 4.4 L/kg in [9].
Compound `CC(C)(C)C(=O)N1N=C(c2cc(F)ccc2F)CC1c1ccccc1` (racemic) displayed an IC50 in data set [11] of 113 nM.
With `CC(C)[C@@H](N)C(=O)N1CC(c2cc(F)ccc2F)=C[C@H]1c1ccccc1`, 3100 nM corresponded to half-maximal inhibition in data set [11] (IC50).
In the case of `CC(C)[C@H](N)C(=O)N1CC(c2cc(F)ccc2F)=C[C@H]1c1ccccc1`, in the data set with A2780, the EC50 was 12 nM. In data set [11], this compound yielded an IC50 of 3.6 nM.
On to `CC(C)(CN)C(=O)N1CC(c2cc(F)ccc2F)=C[C@H]1c1ccccc1`, for which, in the data set on A2780, the EC50 worked out at 11 nM. In data set [11], the IC50 came out at 5.2 nM.
For `CC(C)(C)[C@H](N)C(=O)N1CC(c2cc(F)ccc2F)=C[C@H]1c1ccccc1`, in that order: 7.1 nM and 2.7 nM.
With `CN(C(=O)N1CC(c2cc(F)ccc2F)=C[C@H]1c1ccccc1)C1CCNCC1`, a half-maximal effect in the data set on A2780 (EC50) was put at 6.8 nM. The same compound registered a solubility in data set [4] of more than 10000 µg/mL.
For the compound `CN(CCCN)C(=O)N1CC(c2cc(F)ccc2F)=C[C@H]1c1ccccc1`, a half-maximal effect with A2780 (EC50) was put at 44 nM. The compound also displayed an IC50 in data set [11] of 16 nM.
The compound `CC(=O)N1CC(c2cc(F)ccc2F)=CC1c1ccccc1` (racemic) yielded an IC50 in data set [11] of 4000 nM.
Regarding `CC(C)(C)C(=O)N1CC(c2cc(F)ccc2F)=CC1c1ccccc1` (racemic), the IC50 in [11] worked out at 85 nM.
Take `CC(=O)N1CCC(N(C)C(=O)N2CC(c3cc(F)ccc3F)=C[C@H]2c2ccccc2)CC1`: in the data set with A2780, the EC50 worked out at 69 nM. The same compound displayed an IC50 in data set [11] of 50 nM.
Compound `O=C([C@@H](O)C1CC1)N1CC(c2cc(F)ccc2F)=C[C@H]1c1ccccc1` showed an EC50 with A2780 of 20 nM. In addition, the IC50 in [12] came out at 11000 nM; in [11] it was 11 nM.
Turning to `CN(C)C(=O)N1CC(c2cc(F)ccc2F)=C[C@@H]1c1ccccc1`, in data set [11], the IC50 is more than 50000 nM.
In the data set on A2780, `CC(C)(C)[C@H](NC(=O)OCCO)C(=O)N1CC(c2cc(F)ccc2F)=C[C@H]1c1ccccc1` returned an EC50 of 13 nM. Further, in data set [11], inhibition was half-maximal at 7.4 nM (IC50).
